In brackets after ≈: the same amount, converted by molar mass.
Key:
Homo sapiens [1] = organism: Homo sapiens; assay: Bronchorelaxant activity in human small airways assessed as remaining contraction at 1 uM relative to LTD4; format: functional
How it was run: (§1)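 Isolated human small airways (inner diameter <2.0 mm) were mounted in a previously described apparatus and contracted with LTD4. The test item was added, usually at 10 μM and also at 1 μM. %RC is the contraction remaining with the test item, expressed against the maximum LTD4-evoked contraction without it.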

Homo sapiens [2] = organism: Homo sapiens; assay: Bronchorelaxant activity in human small airways assessed as remaining contraction at 10 uM relative to LTD4; format: functional; how it was run: as §1
[3] = Lipophilicity log D of the compound at pH 7.4; format: physicochemical; conditions: buffer
[4] = Aqueous solubility of the compound; format: physicochemical
Homo sapiens [5] = organism: Homo sapiens; assay: Bronchorelaxant activity in human small airways assessed as remaining contraction at 10 uM relative to acetylcholine; format: functional
How it was run: (§2)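 Isolated human small airways (inner diameter <2.0 mm) were contracted with acetylcholine, with histamine, or with a cocktail of LTD4, acetylcholine and histamine. Test item at 10 μM; relaxation of each induced contraction was recorded.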

Homo sapiens [6] = organism: Homo sapiens; assay: Bronchorelaxant activity in human small airways assessed as remaining contraction at 10 uM relative to acetylcholine and histamine combination; format: functional; how it was run: as §2
Homo sapiens [7] = organism: Homo sapiens; assay: Bronchorelaxant activity in human small airways assessed as remaining contraction; format: functional; how it was run: as §1
Homo sapiens [8] = organism: Homo sapiens; assay: Bronchorelaxant activity in human small airways assessed as remaining contraction at 10 uM relative to histamine; format: functional; how it was run: as §2

| SMILES | Activity (Homo sapiens [1]) | Activity (Homo sapiens [2]) | also measured |
| --- | --- | --- | --- |
| Cc1nc(C(F)(F)F)ncc1/C=C/C(=O)N1CCc2c(Cl)c(O)c(O)c(Cl)c2C1 | 88% | 18% | – |
| O=C(CCCc1ccc(Cl)cc1)N1CCc2c(Cl)c(O)c(O)c(Cl)c2C1 | 80% | 16% | – |
| O=C(CCCc1ncc(C(F)(F)F)cc1C1CCCCC1)N1CCc2c(Cl)c(O)c(O)c(Cl)c2C1 | – | 77% | – |
| Cc1cc(C(F)(F)F)cnc1CCCC(=O)N1CCc2c(Cl)c(O)c(O)c(Cl)c2C1 | 67% | 7% | – |
| Cc1c(O)c(O)c(C)c2c1CCN(C(=O)/C=C/c1ccc(C(F)(F)F)nc1)C2 | – | 75% | – |
| N#Cc1ccc(CCCC(=O)N2CCc3c(Cl)c(O)c(O)c(Cl)c3C2)nc1 | 86% | 34% | – |
| O=C(/C=C/c1cccnc1)N1CCc2c(Cl)c(O)c(O)c(Cl)c2C1 | 100% | 44% | – |
| O=C(CCc1ccc(C(F)(F)F)nc1)N1CCc2c(Cl)c(O)c(O)c(Cl)c2C1 | – | 29% | – |
| O=C(/C=C/c1ccc(C(F)(F)F)nc1)N1CCc2c(c3c(c4c2CCO4)OCC3)C1 | – | 91% | – |
| O=C(CCCc1ccc(Cl)cn1)N1CCc2c(Cl)c(O)c(O)c(Cl)c2C1 | 85% | 15% | – |
| O=C(CCCc1ccc(F)cn1)N1CCc2c(Cl)c(O)c(O)c(Cl)c2C1 | 89% | 25% | – |
| Cc1nc(C(F)(F)F)ccc1/C=C/C(=O)N1CCc2c(Cl)c(O)c(O)c(Cl)c2C1 | 71% | 9% | – |
| O=C(CCc1ccc(C(F)(F)F)nc1)N1CCc2c(F)c(O)c(O)c(F)c2C1 | – | 85% | – |
| O=C(CCCc1ncc(C(F)(F)F)cc1-c1ccccc1)N1CCc2c(Cl)c(O)c(O)c(Cl)c2C1 | 90% | 38% | – |
| O=C(CCCc1ccc([N+](=O)[O-])cn1)N1CCc2c(Cl)c(O)c(O)c(Cl)c2C1 | 74% | 33% | – |
| O=C(/C=C/c1ccc(F)cn1)N1CCc2c(Cl)c(O)c(O)c(Cl)c2C1 | – | 24% | – |
| O=C(/C=C/c1ccccc1)N1CCc2c(Cl)c(O)c(O)c(Cl)c2C1 | 83% | 41% | – |
| CS(=O)(=O)c1ccc(CCCC(=O)N2CCc3c(Cl)c(O)c(O)c(Cl)c3C2)nc1 | 99% | 72% | – |
| O=C(CCCc1ccc(C(F)(F)F)cn1)N1CCc2c(Cl)c(O)c(O)c(Cl)c2C1 | 72% | 19% | – |
| O=C(CCCc1ccc(C(F)(F)F)nc1)N1CCc2c(Cl)c(O)c(O)c(Cl)c2C1 | 93% | 26% | – |
| C/C(=C\C(=O)N1CCc2c(Cl)c(O)c(O)c(Cl)c2C1)c1ccc(C(F)(F)F)nc1 | 74% | 7% | logD [3]: 3.5; solubility [4]: 18 µM (≈ 8.05 µg/mL); Activity (Homo sapiens [5]): 93%; Activity (Homo sapiens [6]): 82%; ED50 (Homo sapiens [7]): 2.27 µM; Activity (Homo sapiens [8]): 97% |
| COc1ccc(CCCC(=O)N2CCc3c(Cl)c(O)c(O)c(Cl)c3C2)nc1 | 96% | 31% | – |
| O=C(/C=C/c1ccc(O)cc1)N1CCc2c(Cl)c(O)c(O)c(Cl)c2C1 | – | 32% | – |
| O=C(/C=C/c1ccc(C(F)(F)F)nc1)N1CCc2c(Cl)c(O)c(O)c(Cl)c2C1 | 87% | 6% | – |
| O=C(CCCc1ncc(C(F)(F)F)cc1Cl)N1CCc2c(Cl)c(O)c(O)c(Cl)c2C1 | 61% | 5% | – |
